Results on one molecule are retold here after ChEMBL document CHEMBL1121475, “Inhibitors of indoleethylamine N-methyltransferase. Derivatives of 3-methyl-2-thiazolidinimine. In vitro, in vivo, and metabolic studies” (J Med Chem, 1980).

The target of series [1] is Indolethylamine N-methyltransferase (Homo sapiens) (UniProt O95050). In words: In vitro evaluation of Indoleethylamine-N-methyltransferase in human lung preparations for the ability to inhibit conversion of N-methyltryptamine (NMT) to N,N-dimethyltryptamine (DMT) at dose 2.5 ug/mL. The series is classed as tissue-based. A digest of the protocol: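 Human lung INMT was taken from the 50000g supernatant, cut with 40-60% ammonium sulfate, dialysed and purified on Sephadex G-150. The reaction contained 0.007 M N-methyltryptamine stock, S-[methyl-14C]adenosylmethionine and potassium phosphate, pH 7.9, in 0.105 mL, run 90 min at 37 °C. It was stopped with borate at pH 10. [14C]DMT was extracted into isoamyl alcohol and counted by scintillation.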
Indolethylamine N-methyltransferase (Homo sapiens), sequence (O95050 whole entry): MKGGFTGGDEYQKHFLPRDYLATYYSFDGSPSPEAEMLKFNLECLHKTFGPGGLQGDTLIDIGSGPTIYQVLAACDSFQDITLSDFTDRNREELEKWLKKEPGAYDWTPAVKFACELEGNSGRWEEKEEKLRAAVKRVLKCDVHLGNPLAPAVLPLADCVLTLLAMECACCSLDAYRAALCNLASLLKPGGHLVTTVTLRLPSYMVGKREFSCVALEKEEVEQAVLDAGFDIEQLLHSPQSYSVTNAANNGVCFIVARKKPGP

For series [2], the system named is Oryctolagus cuniculus. In words: 100 mg/kg of [14C]- radiolabeled compound was intravenously (gavage) injected in rabbit3, and radioactivity content in feces was estimated at total hours. The settings on record: rabbit, in vivo, po, in the assay text read “orally (gavage) administered” for “intravenously (gavage) injected”. The class given is ADME, organism-based. In outline:
(§1)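 Rabbit given 100 mg/kg [14C]-labelled drug by gavage, 204.6 dpm/μg, in water/0.1 N HCl at 6.66 mg/mL. Rabbit 1 was killed at 2 h and liver, lung, kidney and blood taken; tissue values are μg equivalents/g and tissue:plasma ratio. Rabbit 3 was kept for urine (0-24, 24-48, 48-72 h) and feces (0-48 h), expressed as % of dose.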

In series [3] the test system is Indolethylamine N-methyltransferase (Oryctolagus cuniculus). Description: Compound tested for inhibitory activity against rabbit lung Indoleethylamine-N-methyltransferase at oral dose 25 mg/kg.
The test system of series [4] is Oryctolagus cuniculus. Description: Evaluation of formation of 3-Methyl-thiazolidin-2-ylideneamine from the radiolabeled compound, orally administered, from rabbit 4 urine was analyzed at 0-2 hr by Gas-liquid chromatographic analysis. The settings on record: in vivo, po, in the assay text read “0-24 hr” for “0-2 hr”. The series is classed as ADME, organism-based. A digest of the protocol: (§2)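 Rabbits 3 (single 100 mg/kg) and 4 (two 100 mg/kg doses 2 h apart) were gavaged with [14C]-labelled parent amide (204.6 dpm/μg). They were not killed; urine was collected 0-24 h. The metabolite was quantified by GLC of trimethylsilylated extracts against an internal-standard peak-height-ratio curve. Results are given as % of urinary radioactivity or % of administered dose, mean of two determinations.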

For series [5], the system named is Oryctolagus cuniculus. Description: Evaluation of formation of 3-Methyl-thiazolidin-2-ylideneamine from the radiolabeled compound, orally administered, from rabbit 1,2 liver was analyzed by Gas-liquid chromatographic analysis. The class given is ADME, organism-based. The settings on record: in vivo, po. A digest of the protocol:
(§3)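 Rabbit 1 was given [14C]-labelled parent amide, 100 mg/kg (204.6 dpm/μg), orally by gavage and killed 2 h later. Urine (0-2 h), blood, liver, lung and kidney were collected. Samples were extracted, trimethylsilylated with BSA/pyridine at 70 °C for 12-16 h, and run by GLC on 3% OV-210 at 95 °C against the internal standard 3-ethyl-2-thiazolidinimine. Output is % of radioactivity present as the metabolite, mean of two determinations.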

Series [6] relates to Oryctolagus cuniculus. In words: 100 mg/kg of [14C]- radiolabeled compound was orally (gavage) administered in rabbit3, and radioactivity content in urine was estimated at 24-48 h. The settings on record: rabbit, in vivo, po.
The test system of series [7] is Oryctolagus cuniculus. Description: Percent of 3-Methyl-thiazolidin-2-ylideneamine as administered dose was reported in rabbit 2. The settings on record: in vivo. The series is classed as ADME, organism-based.
The subject of series [8] is Oryctolagus cuniculus. In words: 100 mg/kg of [14C]- radiolabeled compound was orally (gavage) injected in rabbit kidney, and radioactivity content in feces was estimated. The settings on record: in vivo, po. The class given is ADME, organism-based. In outline:
as §1

For series [9], the system named is Oryctolagus cuniculus. Description: Evaluation of formation of 3-Methyl-thiazolidin-2-ylideneamine from the radiolabeled compound, orally administered, from rabbit 2,4 plasma was analyzed by Gas-liquid chromatographic analysis. The settings on record: in vivo, po. The series is classed as ADME, organism-based. A digest of the protocol: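 Rabbit 2 was gavaged twice with [14C]-labelled parent amide, 100 mg/kg each dose (204.6 dpm/μg), 2 h apart, and killed 2 h after the second dose. Urine (0-4 h), blood, liver, lung and kidney were taken. The metabolite was measured by GLC of trimethylsilyl derivatives (3% OV-210, 95 °C, internal standard 3-ethyl-2-thiazolidinimine). Values are % of radioactivity as metabolite, mean of two determinations.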

In series [10] the test system is Oryctolagus cuniculus. Description: 100 mg/kg of [14C]- radiolabeled compound was orally administered in rabbit3, and radioactivity content in feces was estimated at 0-48 hr. The settings on record: rabbit, in vivo, po.
The test system of series [11] is Oryctolagus cuniculus. In words: 100 mg/kg of [14C]- radiolabeled compound was orally administered in rabbit3, and radioactivity content in urine was estimated at 0-24 hr. The settings on record: rabbit, in vivo, po.
Series [12] has as its system Oryctolagus cuniculus. In words: 200 mg/kg of [14C]- radiolabeled compound was orally administered in rabbit4, and radioactivity content in urine was estimated at 48-72 h. The settings on record: rabbit, in vivo, po.
The test system of series [13] is Indolethylamine N-methyltransferase (Oryctolagus cuniculus). Description: Compound tested for inhibitory activity against rabbit lung Indoleethylamine-N-methyltransferase at 5 mg/kg intravenously*p< 0.05.
Series [14] relates to Oryctolagus cuniculus. In words: Evaluation of formation of 3-Methyl-thiazolidin-2-ylideneamine from the radiolabeled compound, orally administered, from rabbit 1,2 lung was analyzed by Gas-liquid chromatographic analysis. The series is classed as ADME, organism-based. The settings on record: in vivo, po. A digest of the protocol:
as §3

Series [15] relates to Oryctolagus cuniculus. In words: 100 mg/kg of [14C]- radiolabeled compound was orally (gavage) injected in rabbit 1 lung, and radioactivity content in feces was estimated at. The series is classed as ADME, organism-based. The settings on record: in vivo, po. A digest of the protocol:
as §1

Series [16] has as its system Oryctolagus cuniculus. Description: 100 mg/kg of [14C]- radiolabeled compound was orally administered in rabbit3, and radioactivity content in urine was estimated at total hours. The settings on record: rabbit, in vivo, po.
The subject of series [17] is Oryctolagus cuniculus. In words: 100 mg/kg of [14C]- radiolabeled compound was orally administered in rabbit1, and radioactivity content in urine was estimated at 0-2 hr. The settings on record: rabbit, in vivo, po.
Series [18] concerns Oryctolagus cuniculus. Description: Radioactivity measurements were performed following oral administration of the 100 mg/kg in rabbit 5 after 2 hr brain. The class given is ADME, organism-based. Also noted: dose 100 mg/kg, route oral. The settings on record: in vivo. In outline: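 Male rabbits (900-1060 g) received [14C]-labelled parent amide, 100 mg/kg (251.7 dpm/μg, pH about 4.5), by gavage. At 2 or 6 h they were killed by air injection into the ear vein. Blood was drawn by cardiac puncture; brain and lung were homogenized in water (1 g = 10 mL). Radioactivity is expressed as μg equivalents of parent per g or mL.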

For series [19], the system named is Oryctolagus cuniculus. Description: 200 mg/kg of [14C]- radiolabeled compound was intravenously (gavage) injected in rabbit4, and radioactivity content in feces was estimated at 0-48 hr. The class given is ADME, organism-based. The settings on record: rabbit, in vivo, po, in the assay text read “orally (gavage) administered” for “intravenously (gavage) injected”. A digest of the protocol: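 Rabbit given two 100 mg/kg gavage doses of [14C]-labelled drug, 2 h apart, 204.6 dpm/μg, 6.66 mg/mL in water/0.1 N HCl. Rabbit 2 was killed 2 h after the last dose and liver, lung, kidney and plasma taken (μg equivalents/g; tissue:plasma ratio). Rabbit 4 gave urine over 0-4, 0-24, 24-48 and 48-72 h and feces over 0-48 h, as % of dose.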

Series [20] relates to Oryctolagus cuniculus. In words: Percent of 3-Methyl-thiazolidin-2-ylideneamine as administered dose was reported in rabbit 3 by Gas-liquid chromatographic analysis. The series is classed as ADME, organism-based. The settings on record: in vivo. A digest of the protocol:
as §2

Series [21] has as its system Oryctolagus cuniculus. Description: Evaluation of formation of 3-Methyl-thiazolidin-2-ylideneamine from the radiolabeled compound, orally administered, from rabbit 1,2 plasma was analyzed by Gas-liquid chromatographic analysis. The class given is ADME, organism-based. The settings on record: in vivo, po. In outline:
as §3

By inhibition is commonly meant the percentage by which the read-out fell short of the control. Low readings indicate a response near the control, high ones a response far below the control. Consider `CN1CCS/C1=N\C(=O)CCC(=O)/N=C1/SCCN1C`, for which the values for the inhibition in series [1], in [3] and in [13] were 74%, 76.1% and 64%, respectively. The Administered dose in the series with Oryctolagus cuniculus [2] is 90.7%; in the series with Oryctolagus cuniculus [6] it was 0.8%; with Oryctolagus cuniculus [7], 10.8%; in the series on Oryctolagus cuniculus [10], 3.8%; in the series on Oryctolagus cuniculus [11] it was 85.9%; in the series on Oryctolagus cuniculus [12] it was 0.1%. Further, the Administered dose in the series on Oryctolagus cuniculus [16] is listed as 86.9%; with Oryctolagus cuniculus [17], 48.8%; in the series with Oryctolagus cuniculus [19] it was 6%; in the series on Oryctolagus cuniculus [20], 41.2%. The Radioactivity was found to be 48.7% in the series with Oryctolagus cuniculus [4]; 37.9% in the series with Oryctolagus cuniculus [5]; 48.9% in the series on Oryctolagus cuniculus [9]; 92.9% in the series on Oryctolagus cuniculus [14]; 26.5% in the series on Oryctolagus cuniculus [21]. Besides, in the series with Oryctolagus cuniculus [8], the Tissue concentration is 211 µg/g. The Tissue to plasma ratio in the series on Oryctolagus cuniculus [15] is 1.5. Further, in the series on Oryctolagus cuniculus [18], the Radioactivity level amounted to 17.8 µg/g.
